PREPL inh: human PREPL enzyme inhibition. recombinant PREPL, fluorescence polarization activity-based probe. inhibition, % at 5.96 µM. 320,000 compounds, 0.68% hits. AID 2751;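 note: 0% = enzyme with DMSO and 100% = wells lacking enzyme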
Neddyl block: cullin neddylation inhibition | P61081+Q13564 | TR-FRET cullin neddylation, biochemical | inhibition, % at 25 µM | 360,000 compounds, 0.58% hits; in the data active = inhibition above about 36%
Rpn11 inh: Rpn11 (human) deubiquitinase inhibition | inhibition, % at 20 µM | AID 588493 | human 26S proteasome, Ub4-pepOG fluorescence polarization; 20S core pre-blocked with epoxomicin | 360,000 compounds, 0.59% hits | O00487;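 active = inhibition at 20 µM, scaled to each plate's controls, above about 33%, limit read from the data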
TbMetRS inhib: blocks T. brucei methionyl-tRNA synthetase activity; purified T. brucei MetRS, ATP depletion, Kinase-Glo luminescence; inhibition, % at 11.9 µM; 360,000 compounds, 0.4% hits; AID 624268;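 active = inhibition above a per-plate cutoff of the control wells' mean inhibition plus 3 SD, cut at about 5.5% in these data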;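 note: 0% = DMSO wells median and 100% = median of wells with control inhibitor compound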
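Dosing: 11.9 µM compound single dose, 0.9% DMSO; Assay system: purified T. brucei MetRS enzyme; Measured by: Kinase-Glo luciferase luminescence reporting remaining unconsumed ATP; Schedule: 15 min plus 2 h at 25 °C.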
CSN deneddyl inh: blocks human CSN-mediated cullin deneddylation; Q92905; AID 651999; inhibition, % at 12.5 µM; 360,000 compounds, 0.38% hits; Purified CSN, SCF-Nedd8-OG deneddylation, fluorescence polarization;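 active = pattern-corrected inhibition above about 35%, with an unprinted fluorescence ratio check between 0.5 and 1.5, limit read from the data, passing the limit was not always enough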;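 note: 0% = enzyme with substrate and 100% = substrate without enzyme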
Target sequence (Q92905 whole entry, looked up, one chain of several): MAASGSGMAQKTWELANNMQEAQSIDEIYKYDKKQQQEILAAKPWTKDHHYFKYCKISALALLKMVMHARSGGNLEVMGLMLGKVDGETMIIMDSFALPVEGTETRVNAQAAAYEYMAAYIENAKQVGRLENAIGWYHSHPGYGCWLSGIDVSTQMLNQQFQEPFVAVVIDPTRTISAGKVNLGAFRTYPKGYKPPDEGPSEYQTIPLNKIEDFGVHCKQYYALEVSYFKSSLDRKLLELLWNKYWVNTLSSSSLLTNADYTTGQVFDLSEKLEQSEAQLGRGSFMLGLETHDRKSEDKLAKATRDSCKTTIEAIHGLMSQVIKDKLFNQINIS
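Schedule: reaction 90 min, room temperature / Assay system: HEK293T-derived human Csn5 enzyme / Input: Csn5 at 0.24 nM final / Measure: inhibition of Csn5 cleavage, % / Control set: substrate-only high control, full reaction low control / Technique: fluorescence polarization of the substrate / Buffer or medium: Tris/NaCl/DTT buffer, pH 7.5 / Reagent: SCFSkp2-Nedd8OG substrate at 10 nM final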
HNF4A DNA FP: change in binding of human HNF4 alpha to DNA | 360,000 compounds, 0.3% hits | activity change, % at 10 µM | HNF4a-FITC DNA binding, fluorescence polarization, 1 h | P41235; in the data active = activity change above about 30%, passing the limit was not always enough
PREPL confirm: confirmation of human PREPL enzyme inhibitors. recombinant PREPL, fluorescence polarization activity probe. shares compounds with PREPL inh. AID 2803. inhibition, % at 5.96 µM. 2,000 compounds, 67% hits;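 note: 0% = protein with DMSO and 100% = wells lacking protein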
* hit, by the source's call; i = inactive; . = no result shown. In the library only some 2.4% were active in any assay of this set; here they are far more common. Cut-off read from the data, not from the text of the source, unless noted: active = inhibition above about 43%; inactive = the rest.

SMILES | PREPL inh | Neddyl block | Rpn11 inh | TbMetRS inhib | CSN deneddyl inh | HNF4A DNA FP | others
CCn1c(O)c(C(=O)CC2NCCc3ccccc32)c(=O)n(CC)c1=S (configuration not stated) | -4 | -24 | 110* | -1 | 19 | 36
COC(=O)C1=C(c2cccc(OCc3ccccc3)c2)C[C@@H]2CC[C@H]1N2C(=O)NCCOc1ccc(OC)cc1 | 14 | -4 | 7 | 0 | -2 | 2
Clc1ccc(C[n+]2c(-c3ccccc3)cc(-c3ccccc3)cc2-c2ccccc2)cc1 | 71* | . | -45 | 0 | -1 | 2 | PREPL confirm=63*
COC(=O)C1=C(c2cccc(OCc3ccccc3)c2)C[C@@H]2CC[C@H]1N2C(=O)NCCCOC(C)C | 46* | -4 | 4 | 0 | -5 | -9 | PREPL confirm=34
Cc1ccc(-c2nc3ccccc3c(=O)n2-c2cc(C)ccn2)cc1 | 9 | 19 | -3 | -2 | 2 | 1
CCOC(=O)[C@]12Cc3c(cc(OC)c(OC)c3OC)[C@H]1N(C)C(=O)c1cc(OC)ccc12 | . | 2 | . | -1 | 2 | 9
S=P(Nn1cnnc1)(c1ccccc1)c1ccccc1 | -17 | 8 | -11 | -1 | -3 | 3
COc1ccc2c(c1)c(C(=O)CN1CCC3(CC1)OCCO3)c(C)n2Cc1ccccc1 | 58* | -6 | -2 | 0 | -1 | 2 | PREPL confirm=49*
CCC(=NCCc1c[nH]c2ccccc12)c1c(O)n(-c2ccc(C)cc2)c(=O)[nH]c1=O | 44* | 0 | 2 | -1 | -6 | 0 | PREPL confirm=46*
CC(c1ccccc1F)n1cc(C(=O)Nc2ccc3nc[nH]c3c2)nn1 (configuration not stated) | -14 | -9 | -2 | 0 | -3 | 0
CC(=O)NC(Cc1ccc(N(CCCl)CCCl)cc1)C(=O)NC(CC(C)C)C(=O)O (configuration not stated) | 1 | 0 | 3 | -1 | -3 | -3
O=[N+]([O-])c1ccccc1-c1cc(-c2ccccc2)cc(-c2ccccc2)[n+]1Cc1ccccc1Cl | 51* | . | . | . | . | . | PREPL confirm=49*
CC(C)Cc1[nH]c(=O)c(C#N)c2c1CCC2 | 75* | 37 | -2 | -1 | 6 | 0 | PREPL confirm=66*
CC1=NCCc2c1[nH]c1cc(O)ccc21 | 51* | -29 | -194 | -1 | -74 | -99 | PREPL confirm=10
c1ccc(-c2ccc3c(c2)CNCc2cnnn2-3)cc1 | . | 1 | 3 | -1 | 5 | -1
CC1=C[C@@H]2c3cccc4[nH]cc(c34)C[C@H]2N(C)C1 | 58* | 18 | -123 | 0 | -39 | -34 | PREPL confirm=44*
Cc1ccc(N2C(=O)/C(=C/c3ccc(CN(CCC#N)S(C)(=O)=O)o3)C(=O)NC2=S)cc1 | 1 | 1 | 35 | 0 | 48* | -7
CC(=NCCc1c[nH]c2ccccc12)c1c(O)n(Cc2ccccc2)c(=O)[nH]c1=O | 43* | -1 | 2 | 1 | 107 | 7 | PREPL confirm=42
Cc1c(C(c2ccc(Cl)cc2Cl)c2c(O)c3ccccc3oc2=O)c(=O)n(-c2ccccc2)n1C (configuration not stated) | 0 | 11 | 4 | 0 | 1 | 0
O=[N+]([O-])c1ccc(-[n+]2c(-c3ccccc3)cc(-c3ccccc3)cc2-c2ccccc2)cc1 | 43* | -26 | -4 | 1 | -1 | 1 | PREPL confirm=39
COc1ccc2[nH]cc(CCN=C(N)N)c2c1 | -2 | -1 | 1 | -1 | -2 | -6
CCCCCCCSc1cc(OC)c(CCNC)cc1OC | 17 | -9 | -3 | -1 | -5 | 4
CCCc1cc(=O)oc2cc(OCC(=O)N3CCC(C(=O)O)(c4ccccc4)CC3)ccc12 | 3 | 41* | -2 | -3 | 3 | 1
O=C(CCC(=O)N1C[C@H]2C[C@@H](C1)c1cccc(=O)n1C2)NCc1ccc(F)cc1 | 4 | 2 | -1 | 1 | -5 | 2
O=C(c1cccn2c(=O)c3cc(Br)ccc3nc12)N1CCC2(CC1)OCCO2 | 3 | . | -4 | 0 | -1 | -4
CCN(CC)c1ccc(N=Cc2c(O)n(-c3ccccc3C)c(=O)[nH]c2=O)cc1 | 28 | -18 | 64* | 0 | 13 | 14
Cc1cc(/C=C2\C(=O)NC(=O)N(c3ccc(Br)cc3)C2=O)c(C)n1C | 3 | 4 | 30 | 0 | 18 | 2
CCCCc1nc2ccccc2c(=O)n1-c1ccccc1O | 111* | 6 | 5 | -1 | 4 | 1 | PREPL confirm=-2
C[C@@H]1CN([C@H](C)CO)C(=O)CCCn2cc(nn2)CO[C@H]1CN(C)C(=O)Oc1ccc2ccccc2c1 | . | 0 | -1 | -1 | -3 | 3
